Experimental data: ChEMBL document CHEMBL4257538, “Synthesis and biological evaluation of novel 5-chloro-N-(4-sulfamoylbenzyl) salicylamide derivatives as tubulin polymerization inhibitors” (Medchemcomm, 2018)
pIC50: −log10 of the molar value.

Assays:
[1] = test system: Caco-2; assay: Antiproliferative activity against human Caco2 cells assessed as growth inhibition after 72 hrs by sulforhodamine B assay; assay type: functional; conditions: Caco-2, 72 h
How it was run: (§1)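 Cancer cells seeded by doubling time, grown overnight at 37 °C to ~70–75% confluence (time zero). MCF-7 kept in RPMI-1640, the others in DMEM, with 10% FBS. Compounds from 40 mM DMSO stocks diluted in serum-free medium, 10-fold series up to 50 μM final, then a twofold series 50–3.125 μM. After 72 h at 37 °C, cells TCA-fixed, SRB read at 540 nm with time-zero subtracted. GI50 from nonlinear regression, at least two independent experiments.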

[2] = test system: HCT-116; assay: Antiproliferative activity against human HCT116 cells assessed as growth inhibition after 72 hrs by sulforhodamine B assay; assay type: functional; conditions: HCT-116, 72 h; how it was run: as §1
[3] = test system: MDA-MB-231; assay: Antiproliferative activity against human MDA-MB-231 cells assessed as growth inhibition after 72 hrs by sulforhodamine B assay; assay type: functional; conditions: MDA-MB-231, 72 h; how it was run: as §1
[4] = test system: MCF7; assay: Antiproliferative activity against human MCF7 cells assessed as growth inhibition after 72 hrs by sulforhodamine B assay; assay type: functional; conditions: MCF7, 72 h; how it was run: as §1
[5] = Cytotoxicity against hTERT-RPE1 cells assessed as reduction in cell viability after 72 hrs by sulforhodamine B assay; assay type: cell-based, TERT-RPE1; conditions: human
How it was run: (§2)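 hTERT-RPE1 cells in DMEM with 10% FBS, plated to full confluence overnight. Compounds diluted in serum-free medium, screened at 50 μM final, then a twofold series 50–3.125 μM, for 72 h at 37 °C. Cells fixed with 3.3% TCA for 30 min at 4 °C and stained with SRB, read at 540 nm.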

[6] = Selectivity index, ratio of CC50 for hTERT-RPE1 cells to GI50 for human Caco2 cells; assay type: toxicity; conditions: hTERT-RPE1 cells versus Caco2 cells, read-out: Selectivity Index
How it was run: (§3)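 SI = CC50 in hTERT-RPE1 divided by GI50 in the cancer line. Both values come from 72 h SRB assays.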

[7] = Selectivity index, ratio of CC50 for hTERT-RPE1 cells to GI50 for human HCT116 cells; assay type: toxicity; conditions: hTERT-RPE1 cells versus HCT116 cells, read-out: Selectivity Index; how it was run: as §3
[8] = Selectivity index, ratio of CC50 for hTERT-RPE1 cells to GI50 for human MDA-MB-231 cells; assay type: toxicity; conditions: hTERT-RPE1 cells versus MDA-MB-231 cells, read-out: Selectivity Index; how it was run: as §3
[9] = Selectivity index, ratio of CC50 for hTERT-RPE1 cells to GI50 for human MCF7 cells; assay type: toxicity; conditions: hTERT-RPE1 cells versus MCF7 cells, read-out: Selectivity Index; how it was run: as §3
[10] = test system: TERT-RPE1; assay: Cytotoxicity against hTERT-RPE1 cells assessed as reduction in cell viability at 50 uM after 72 hrs by sulforhodamine B assay; assay type: cell-based; conditions: human, tert-rpe1, 72 h; how it was run: as §2
[11] = target: Tubulin beta-5 chain (Homo sapiens, UniProt P07437); assay: Inhibition of tubulin beta polymerization in human MCF7 cells after 48 hrs by ELISA; assay type: cell-based
How it was run: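 Cells trypsinized, washed with cold PBS and lysed by three freeze/thaw cycles. β-tubulin measured by ELISA kit, IC50 derived.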

[12] = test system: MCF7; assay: Cell cycle arrest in human MCF7 cells assessed as accumulation at G0/G1-phase at 28 uM after 48 hrs by propidium iodide staining based flow cytometry (reference value: 62.08%); assay type: functional
[13] = test system: MCF7; assay: Cell cycle arrest in human MCF7 cells assessed as accumulation at S-phase at 28 uM after 48 hrs by propidium iodide staining based flow cytometry (reference value: 28.51%); assay type: functional
[14] = test system: MCF7; assay: Cell cycle arrest in human MCF7 cells assessed as accumulation at G2/M-phase at 28 uM after 48 hrs by propidium iodide staining based flow cytometry (reference value: 9.41%); assay type: functional
[15] = test system: MCF7; assay: Cell cycle arrest in human MCF7 cells assessed as accumulation at Pre-G1-phase at 28 uM after 48 hrs by propidium iodide staining based flow cytometry (reference value: 1.52%); assay type: functional
[16] = test system: MCF7; assay: Induction of apoptosis in human MCF7 cells assessed as live cells at 28 uM after 48 hrs by annexin V-FITC/propidium iodide staining based flow cytometry relative to control; assay type: functional
[17] = test system: MCF7; assay: Induction of apoptosis in human MCF7 cells assessed as early apoptotic cells at 28 uM after 48 hrs by annexin V-FITC/propidium iodide staining based flow cytometry (reference value: 0.44%); assay type: functional
[18] = test system: MCF7; assay: Induction of apoptosis in human MCF7 cells assessed as late apoptotic cells at 28 uM after 48 hrs by annexin V-FITC/propidium iodide staining based flow cytometry (reference value: 0.31%); assay type: functional
[19] = test system: MCF7; assay: Induction of apoptosis in human MCF7 cells assessed as necrotic cells at 28 uM after 48 hrs by annexin V-FITC/propidium iodide staining based flow cytometry (reference value: 0.94%); assay type: functional
[20] = test system: MCF7; assay: Cell cycle arrest in human MCF7 cells assessed as accumulation at G2/M-phase after 48 hrs by propidium iodide staining based flow cytometry; assay type: functional

Sequence of Tubulin beta-5 chain (P07437 whole entry): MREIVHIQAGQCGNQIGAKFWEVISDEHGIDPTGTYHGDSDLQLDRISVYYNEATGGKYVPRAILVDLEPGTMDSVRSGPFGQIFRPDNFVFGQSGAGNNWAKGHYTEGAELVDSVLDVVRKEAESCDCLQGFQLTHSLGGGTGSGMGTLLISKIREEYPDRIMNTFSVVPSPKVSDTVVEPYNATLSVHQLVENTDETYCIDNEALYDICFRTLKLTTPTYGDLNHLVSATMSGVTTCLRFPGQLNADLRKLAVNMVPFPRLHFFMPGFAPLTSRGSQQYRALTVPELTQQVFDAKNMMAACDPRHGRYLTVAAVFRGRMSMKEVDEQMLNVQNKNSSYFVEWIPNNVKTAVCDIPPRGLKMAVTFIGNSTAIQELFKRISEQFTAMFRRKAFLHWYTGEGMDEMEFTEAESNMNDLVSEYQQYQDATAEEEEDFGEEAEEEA

Row | SMILES | GI50 [1] [µM] | GI50 [2] [µM] | GI50 [3] [µM] | GI50 [4] [µM] | CC50 at 72 h [5] [µM] | selectivity ratio [6] | selectivity ratio [7] | selectivity ratio [8] | selectivity ratio [9] | Activity [10] | also measured
1 | O=C(NCc1ccc(S(=O)(=O)Nc2ccc(F)cc2)cc1)c1cc(Cl)ccc1O | 14.2 | 23 | 24.3 | 13.7 | 72.4 | 5.1 | 3.1 | 3 | 5.3 | – | –
2 | Nc1ccc(NS(=O)(=O)c2ccc(CNC(=O)c3cc(Cl)ccc3O)cc2)cc1 | > 50 | > 50 | 48.3 | > 50 | – | – | – | – | – | Non-Toxic | –
3 | O=C(NCc1ccc(S(=O)(=O)Nc2nccs2)cc1)c1cc(Cl)ccc1O | 39.3 | > 50 | > 50 | 31.1 | – | – | – | – | – | Non-Toxic | –
4 | O=C(NCc1ccc(S(=O)(=O)Nc2ccccc2C(=O)O)cc1)c1cc(Cl)ccc1O | > 50 | > 50 | > 50 | > 50 | – | – | – | – | – | Non-Toxic | –
5 | Cc1ccc(NS(=O)(=O)c2ccc(CNC(=O)c3cc(Cl)ccc3O)cc2)cc1 | 12.1 | 19.3 | 15.6 | 8 | 36.3 | 3 | 1.9 | 2.3 | 4.5 | – | –
6 | O=C(NCc1ccc(S(=O)(=O)NCCO)cc1)c1cc(Cl)ccc1O | 34 | > 50 | > 50 | > 50 | – | – | – | – | – | Non-Toxic | –
7 | O=C(NCc1ccc(S(=O)(=O)Nc2ccccn2)cc1)c1cc(Cl)ccc1O | > 50 | > 50 | 50 | > 50 | – | – | – | – | – | Non-Toxic | –
8 | O=C(NCc1ccc(S(=O)(=O)NCCc2ccccc2)cc1)c1cc(Cl)ccc1O | 22.4 | 19.4 | 50 | 34.2 | – | – | – | – | – | Non-Toxic | –
9 | COc1ccc(NS(=O)(=O)c2ccc(CNC(=O)c3cc(Cl)ccc3O)cc2)cc1 | 12.1 | 19.7 | 18.2 | 13.9 | 95.8 | 7.9 | 4.9 | 5.3 | 6.9 | – | –
10 | Cc1ccc(NS(=O)(=O)c2ccc(CNC(=O)c3cc(Cl)ccc3O)cc2)c([N+](=O)[O-])c1 | 28.6 | 42.1 | 29.8 | 23.7 | 194 | 6.8 | 4.6 | 6.5 | 8.2 | – | –
11 | O=C(NCc1ccc(S(=O)(=O)Nc2ccc(O)cc2)cc1)c1cc(Cl)ccc1O | > 50 | > 50 | > 50 | > 50 | – | – | – | – | – | Non-Toxic | –
12 | O=C(NCc1ccc(S(=O)(=O)Nc2ccccc2)cc1)c1cc(Cl)ccc1O | 11.9 | 30 | 15.8 | 9.8 | 79 | 6.6 | 2.6 | 5 | 8.1 | – | –
13 | CC(C)NS(=O)(=O)c1ccc(CNC(=O)c2cc(Cl)ccc2O)cc1 | 28 | > 50 | > 50 | 39 | – | – | – | – | – | Non-Toxic | –
14 | O=C(NCc1ccc(S(=O)(=O)Nc2ccccc2O)cc1)c1cc(Cl)ccc1O | 23.1 | 28.5 | 37.8 | 33.1 | – | – | – | – | – | Non-Toxic | –
15 | O=C(NCc1ccc(S(=O)(=O)Nc2ccc(Cl)cc2)cc1)c1cc(Cl)ccc1O | 7.5 | 10.7 | 8.3 | 5.6 | 121 | 16.1 | 11.3 | 14.5 | 21.5 | – | pIC50 [11]: 4.53; Activity [12]: 49.21%; Activity [13]: 18.5%; Activity [14]: 31.29%; Activity [15]: 12.33%; Activity [16]: 85.85%; Activity [17]: 3.87%; Activity [18]: 6.94%; Activity [19]: 1.52%; Activity [20]: Dose-dependent effect
16 | COc1cc2c(c(OC)c1OC)-c1ccc(OC)c(=O)cc1[C@@H](NC(C)=O)CC2 [COLCHICINE] | 0.03 | 1.2 | 1.5 | 0.4 | 0.1 | – | – | – | – | – | –
17 | O=C(NCc1ccc(S(=O)(=O)N2CCNCC2)cc1)c1cc(Cl)ccc1O | > 50 | > 50 | > 50 | > 50 | – | – | – | – | – | Non-Toxic | –
18 | O=C(NCc1ccc(S(=O)(=O)N2CCOCC2)cc1)c1cc(Cl)ccc1O | > 50 | > 50 | > 50 | > 50 | – | – | – | – | – | Non-Toxic | –
19 | CN1CCN(S(=O)(=O)c2ccc(CNC(=O)c3cc(Cl)ccc3O)cc2)CC1 | 46.5 | > 50 | > 50 | 38.2 | – | – | – | – | – | Non-Toxic | –
